In ChEMBL document CHEMBL1828561, “Identification of a potent and selective free fatty acid receptor 1 (FFA1/GPR40) agonist with favorable physicochemical and in vitro ADME properties” (J Med Chem, 2011):

Target: Free fatty acid receptor 1 (Homo sapiens, UniProt O14842)
Assay: Agonist activity at human FFA1 receptor expressed in human 1321N1 cells assessed as calcium mobilization by fluorescence spectrophotometry relative to 10 uM TUG-20
Assay type: functional, cell-based
Method in brief: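 Human FFA1 stably expressed in 1321N1 cells kept under G418 selection, 30000–40000 cells/well. After 24 h, washed in Krebs-HEPES pH 7.4 and loaded 1 h at 37 °C with 1.5 μM Oregon Green 488 BAPTA-1/AM. Compound injected at 10-fold concentration at 37 °C; fluorescence ex 485/em 520 nm over 50 × 0.4 s. Efficacy as % of maximal response to 10 μM TUG-20.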

Sequence of Free fatty acid receptor 1 (O14842 whole entry): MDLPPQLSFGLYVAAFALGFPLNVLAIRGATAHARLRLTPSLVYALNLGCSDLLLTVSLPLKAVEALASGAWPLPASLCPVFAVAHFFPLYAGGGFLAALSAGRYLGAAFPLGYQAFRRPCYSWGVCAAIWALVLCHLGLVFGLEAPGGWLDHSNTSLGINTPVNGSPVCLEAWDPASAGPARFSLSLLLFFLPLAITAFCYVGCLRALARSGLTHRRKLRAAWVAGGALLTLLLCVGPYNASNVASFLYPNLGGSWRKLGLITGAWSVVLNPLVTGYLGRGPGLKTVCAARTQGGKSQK

Work on O=C(O)CCc1ccc(C#Cc2cc(Cl)nc(Cl)c2)cc1 yielded an Efficacy of 103%.
